Assays:
Hs-578T = test: Growth inhibition of human Hs 578T cells assessed as cell growth at 10^-8 M incubated for 48 hrs by sulforhodamine B assay relative to control; type: functional; conditions: read-out: Activity
SN12C = test: Growth inhibition of human SN12C cells assessed as cell growth at 10^-6 M incubated for 48 hrs by sulforhodamine B assay relative to control; type: functional; conditions: read-out: Activity
786-0 [1] = test: Growth inhibition of human 786-0 cells assessed as cell growth at 10^-7 M incubated for 48 hrs by sulforhodamine B assay relative to control; type: functional; conditions: 786-0, 48 h, read-out: Activity
LOX IMVI = test: Growth inhibition of human LOXIMVI cells assessed as cell growth at 10^-8 M incubated for 48 hrs by sulforhodamine B assay relative to control; type: functional; conditions: read-out: Activity
IGROV-1 = test: Growth inhibition of human IGROV1 cells assessed as cell growth at 10^-7 M incubated for 48 hrs by sulforhodamine B assay relative to control; type: functional; conditions: IGROV-1, 48 h, read-out: Activity
HCC 2998 = test: Growth inhibition of human HCC2998 cells assessed as cell growth at 10^-7 M incubated for 48 hrs by sulforhodamine B assay relative to control; type: functional; conditions: HCC 2998, 48 h, read-out: Activity
T47D = test: Cytotoxicity against human T47D cells after 48 hrs by SRB assay; type: functional; conditions: for GI50: read-out: GI50
RPMI-8226 [2] = test: Cytotoxicity against human RPMI8226 cells after 48 hrs by SRB assay; type: functional; conditions: RPMI-8226, 48 h; for GI50: read-out: GI50; for CC50: read-out: LC50 (the source's name); for TGI: read-out: TGI
RPMI-8226 [3] = test: Growth inhibition of human RPMI8226 cells assessed as cell growth at 10^-8 M incubated for 48 hrs by sulforhodamine B assay relative to control; type: functional; conditions: RPMI-8226, 48 h, read-out: Activity
K562 = test: Growth inhibition of human K562 cells assessed as cell growth at 10^-7 M incubated for 48 hrs by sulforhodamine B assay relative to control; type: functional; conditions: K562, 48 h, read-out: Activity
BT-549 = test: Growth inhibition of human BT549 cells assessed as cell growth at 10^-7 M incubated for 48 hrs by sulforhodamine B assay relative to control; type: functional; conditions: BT-549, 48 h, read-out: Activity
KM12 = test: Growth inhibition of human KM12 cells assessed as cell growth at 10^-4 M incubated for 48 hrs by sulforhodamine B assay relative to control; type: functional; conditions: KM12, 48 h, read-out: Activity
SF-268 [4] = test: Growth inhibition of human SF268 cells assessed as cell growth at 10^-8 M incubated for 48 hrs by sulforhodamine B assay relative to control; type: functional; conditions: SF-268, 48 h, read-out: Activity
786-0 [5] = test: Cytotoxicity against human 786-0 cells after 48 hrs by SRB assay; type: functional; conditions: 786-0, 48 h; for GI50: read-out: GI50; for TGI: read-out: TGI
HCT-116 [6] = test: Growth inhibition of human HCT116 cells assessed as cell growth at 10^-7 M incubated for 48 hrs by sulforhodamine B assay relative to control; type: functional; conditions: HCT-116, 48 h, read-out: Activity
OVCAR-5 = test: Cytotoxicity against human OVCAR5 cells after 48 hrs by SRB assay; type: functional; conditions: OVCAR-5, 48 h; for GI50: read-out: GI50; for TGI: read-out: TGI
ACHN = test: Growth inhibition of human ACHN cells assessed as cell growth at 10^-6 M incubated for 48 hrs by sulforhodamine B assay relative to control; type: functional; conditions: read-out: Activity
HUVEC = test: Antiproliferative activity against HUVEC cells after 4 days by Coulter counter method; type: cell-based; conditions: Homo sapiens, 96 h
Procedure, shortened: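 Primary HUVEC, primary HMVEC-d and the HMEC-1 line seeded at 20,000 cells/well in gelatin-coated plates in EC growth medium (EGM2). After overnight incubation, 5-fold compound dilutions added. Cells proliferated four days with compound, then trypsinized and counted by Coulter counter to derive IC₅₀.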

SR = test: Cytotoxicity against human SR cells after 48 hrs by SRB assay; type: functional; conditions: for GI50: read-out: GI50; for CC50: read-out: pLC50 (the source's name) (converted)
OVCAR-8 = test: Growth inhibition of human OVCAR8 cells assessed as cell growth at 10^-7 M incubated for 48 hrs by sulforhodamine B assay relative to control; type: functional; conditions: OVCAR-8, 48 h, read-out: Activity
HT-29 [7] = test: Growth inhibition of human HT-29 cells assessed as cell growth at 10^-4 M incubated for 48 hrs by sulforhodamine B assay relative to control; type: functional; conditions: HT-29, 48 h, read-out: Activity
SF-268 [8] = test: Growth inhibition of human SF268 cells assessed as cell growth at 10^-5 M incubated for 48 hrs by sulforhodamine B assay relative to control; type: functional; conditions: SF-268, 48 h, read-out: Activity
HL-60(TB) = test: Growth inhibition of human HL-60(TB) cells assessed as cell growth at 10^-8 M incubated for 48 hrs by sulforhodamine B assay relative to control; type: functional; conditions: HL-60, 48 h, read-out: Activity
SF-295 = test: Cytotoxicity against human SF295 cells after 48 hrs by SRB assay; type: functional; conditions: SF-295, 48 h; for GI50: read-out: GI50; for CC50: read-out: LC50 (the source's name); for TGI: read-out: TGI
U-251 = test: Growth inhibition of human U251 cells assessed as cell growth at 10^-4 M incubated for 48 hrs by sulforhodamine B assay relative to control; type: functional; conditions: U-251, 48 h, read-out: Activity
Malme-3M [9] = test: Cytotoxicity against human MALME-3M cells after 48 hrs by SRB assay; type: functional; conditions: for GI50: read-out: GI50; for CC50: read-out: LC50 (the source's name); for TGI: read-out: TGI
HT-29 [10] = test: Growth inhibition of human HT-29 cells assessed as cell growth at 10^-8 M incubated for 48 hrs by sulforhodamine B assay relative to control; type: functional; conditions: HT-29, 48 h, read-out: Activity
Malme-3M [11] = test: Growth inhibition of human MALME-3M cells assessed as cell growth at 10^-5 M incubated for 48 hrs by sulforhodamine B assay relative to control; type: functional; conditions: read-out: Activity
MDA-MB-435 = test: Growth inhibition of human MDA-MB-435 cells assessed as cell growth at 10^-6 M incubated for 48 hrs by sulforhodamine B assay relative to control; type: functional; conditions: MDA-MB-435, 48 h, read-out: Activity
HCT-116 [12] = test: Growth inhibition of human HCT116 cells assessed as cell growth at 10^-6 M incubated for 48 hrs by sulforhodamine B assay relative to control; type: functional; conditions: HCT-116, 48 h, read-out: Activity
NCI-H23 = test: Growth inhibition of human NCI-H23 cells assessed as cell growth at 10^-6 M incubated for 48 hrs by sulforhodamine B assay relative to control; type: functional; conditions: NCI-H23, 48 h, read-out: Activity
[13] = read-out: LC50 (the source's name)
[14] = read-out: pLC50 (the source's name) (converted)

C#C[C@@]1(O)[C@@H](CO)O[C@@H](n2cc(Cl)c3c(N)ncnc32)[C@@H]1O
growth at 0.01 µM (Hs-578T): 95 to 96% | growth at 1 µM (SN12C): 5 to 11% | growth at 0.1 µM (786-0 [1]): 89 to 94% | growth at 0.01 µM (LOX IMVI): 70 to 84% | growth at 0.1 µM (IGROV-1): 57 to 65% | growth at 0.1 µM (HCC 2998): 79 to 80% | GI50 (T47D): 0.0336 to 0.098 µM | CC50 (T47D; [13]): > 100 µM | TGI (T47D; read-out: TGI): 0.428 to 0.559 µM | GI50 (RPMI-8226 [2]): 0.144 to 0.159 µM | CC50 (RPMI-8226 [2]): > 100 µM | TGI (RPMI-8226 [2]): 0.521 to 0.708 µM | growth at 0.01 µM (RPMI-8226 [3]): 99 to 100% | growth at 0.1 µM (K562): 45 to 55% | growth at 0.1 µM (BT-549): 86 to 90% | growth at 100 µM (KM12): 2 to 6% | growth at 0.01 µM (SF-268 [4]): 82 to 88% | GI50 (786-0 [5]): 0.308 to 0.336 µM | LC50 (lethal concentration, 50% cell kill) (786-0 [5]; read-out: LC50): 5.21 to 5.7 µM | TGI (786-0 [5]): 1.31 to 1.34 µM | growth at 0.1 µM (HCT-116 [6]): 4 to 5% | GI50 (OVCAR-5): 0.28 to 0.644 µM | CC50 (OVCAR-5; [13]): > 100 µM | TGI (OVCAR-5): 70.8 to 100 µM | growth at 1 µM (ACHN): 7% | IC50 (HUVEC): 0.0049 µM | GI50 (SR): 0.0611 to 0.0873 µM | TGI (SR; read-out: TGI): > 100 µM | CC50 (SR): > 100 µM | TGI (SR; read-out: pTGI): > 100 µM | growth at 0.1 µM (OVCAR-8): 35 to 39% | growth at 100 µM (HT-29 [7]): 1% | growth at 10 µM (SF-268 [8]): 2 to 7% | growth at 0.01 µM (HL-60(TB)): 83 to 85% | GI50 (SF-295): 0.202 to 0.298 µM | CC50 (SF-295): > 100 µM | TGI (SF-295): 1.9 to 3.2 µM | growth at 100 µM (U-251): 1% | GI50 (Malme-3M [9]): 0.223 to 0.262 µM | CC50 (Malme-3M [9]): > 100 µM | TGI (Malme-3M [9]): 0.858 to 11.8 µM | growth at 0.01 µM (HT-29 [10]): 83 to 92%

C#C[C@@]1(O)[C@@H](CO)O[C@@H](n2cc(Br)c3c(N)ncnc32)[C@@H]1O
growth at 0.01 µM (Hs-578T): 90 to 96% | growth at 10 µM (Malme-3M [11]): 5 to 10% | growth at 1 µM (MDA-MB-435): 15 to 28% | growth at 1 µM (HCT-116 [12]): 2 to 3% | growth at 1 µM (SN12C): 7 to 13% | growth at 1 µM (NCI-H23): 7 to 13% | growth at 0.1 µM (786-0 [1]): 69 to 88% | growth at 0.01 µM (LOX IMVI): 76 to 94% | growth at 0.1 µM (IGROV-1): 11 to 43% | growth at 0.1 µM (HCC 2998): 73 to 80% | GI50 (T47D): 0.0173 to 0.0432 µM | TGI (T47D; read-out: TGI): 0.177 µM | CC50 (T47D; [14]): > 100 µM | TGI (T47D; read-out: pTGI (converted)): 0.178 µM | GI50 (RPMI-8226 [2]): 0.0673 to 0.242 µM | CC50 (RPMI-8226 [2]): > 100 µM | TGI (RPMI-8226 [2]): 0.733 to 0.934 µM | growth at 0.01 µM (RPMI-8226 [3]): 95 to 101% | growth at 0.1 µM (K562): 27 to 48% | growth at 0.1 µM (BT-549): 65 to 84% | growth at 100 µM (KM12): 2 to 10% | growth at 0.01 µM (SF-268 [4]): 83 to 93% | GI50 (786-0 [5]): 0.164 to 0.351 µM | TGI (786-0 [5]): 0.593 to 1.63 µM | growth at 0.1 µM (HCT-116 [6]): 2 to 12% | GI50 (OVCAR-5): 0.257 to 1.37 µM | TGI (OVCAR-5): 56.7 to 100 µM | CC50 (OVCAR-5; [14]): > 100 µM | growth at 1 µM (ACHN): 8% | IC50 (HUVEC): 0.018 µM | GI50 (SR): 0.0438 to 0.0845 µM | TGI (SR; read-out: TGI): > 100 µM | CC50 (SR): > 100 µM | TGI (SR; read-out: pTGI): > 100 µM | growth at 0.1 µM (OVCAR-8): 28 to 43% | growth at 100 µM (HT-29 [7]): 1 to 2% | growth at 10 µM (SF-268 [8]): 7 to 11% | growth at 0.01 µM (HL-60(TB)): 81 to 82% | GI50 (SF-295): 0.189 to 0.466 µM | CC50 (SF-295): > 100 µM | TGI (SF-295): 4.12 to 13.7 µM | growth at 100 µM (U-251): 4% | GI50 (Malme-3M [9]): 0.627 to 0.799 µM | CC50 (Malme-3M [9]): 81.9 to 82.6 µM | TGI (Malme-3M [9]): 12.2 to 14.1 µM | growth at 0.01 µM (HT-29 [10]): 78 to 94%

From ChEMBL document CHEMBL4270599, “Synthesis of a 3'-C-ethynyl-β-d-ribofuranose purine nucleoside library: Discovery of C7-deazapurine analogs as potent antiproliferative nucleosides” (Eur J Med Chem, 2018)
